One molecule from ChEMBL document CHEMBL1136733, “Pyrrolopyrazinedione-based inhibitors of human hormone-sensitive lipase” (J Med Chem, 2003) can be followed below.

Test [1] deals with T1, Hormone-sensitive lipase (Homo sapiens, UniProt Q05469).
T1 sequence (Q05469 whole entry): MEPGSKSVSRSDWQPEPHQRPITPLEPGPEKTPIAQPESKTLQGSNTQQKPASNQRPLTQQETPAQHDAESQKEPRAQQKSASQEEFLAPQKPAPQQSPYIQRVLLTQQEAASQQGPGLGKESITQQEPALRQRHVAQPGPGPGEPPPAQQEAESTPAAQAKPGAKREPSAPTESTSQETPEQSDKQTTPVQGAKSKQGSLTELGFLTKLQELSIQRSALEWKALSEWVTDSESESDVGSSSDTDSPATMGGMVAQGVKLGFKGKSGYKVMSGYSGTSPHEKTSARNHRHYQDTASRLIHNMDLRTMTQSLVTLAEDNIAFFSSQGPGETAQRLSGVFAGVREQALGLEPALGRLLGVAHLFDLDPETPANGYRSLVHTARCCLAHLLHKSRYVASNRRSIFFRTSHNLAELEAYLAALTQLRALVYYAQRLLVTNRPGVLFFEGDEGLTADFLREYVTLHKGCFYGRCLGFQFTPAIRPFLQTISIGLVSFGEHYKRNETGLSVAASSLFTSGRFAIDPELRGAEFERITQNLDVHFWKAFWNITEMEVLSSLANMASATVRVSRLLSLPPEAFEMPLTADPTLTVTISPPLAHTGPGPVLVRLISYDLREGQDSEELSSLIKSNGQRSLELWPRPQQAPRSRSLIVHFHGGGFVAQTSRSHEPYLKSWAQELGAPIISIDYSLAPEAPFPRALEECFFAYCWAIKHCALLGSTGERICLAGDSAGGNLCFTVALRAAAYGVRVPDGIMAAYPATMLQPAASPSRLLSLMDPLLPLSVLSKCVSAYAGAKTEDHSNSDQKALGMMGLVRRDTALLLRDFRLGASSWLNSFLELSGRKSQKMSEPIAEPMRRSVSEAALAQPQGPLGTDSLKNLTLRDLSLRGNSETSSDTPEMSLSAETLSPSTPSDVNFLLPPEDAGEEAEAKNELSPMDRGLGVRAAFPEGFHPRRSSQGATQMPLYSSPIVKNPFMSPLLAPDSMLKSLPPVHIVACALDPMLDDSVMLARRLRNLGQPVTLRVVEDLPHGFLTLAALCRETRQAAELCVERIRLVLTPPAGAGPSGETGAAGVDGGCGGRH
The experiment in a line: Inhibitory activity against human hormone-sensitive lipase (HSL) expressed in the baculovirus was determined by p-nitrophenyl butyrate (PNPB) assay. Summed up:
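Recombinant human HSL (His-tagged, Sf9/baculovirus, Ni-NTA purified), 10 ng per reaction in 20 mM KPO4 pH 7.4, 1 mM EDTA, 0.1% Triton X-100, 5 mM p-nitrophenyl butyrate, 5% DMSO. Incubated 1 h at 27 °C, absorbance read at 400 nm. Full 8-point IC50 curves run in triplicate.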

In test [2] the target is T1, Hormone-sensitive lipase. Description: Inhibitory activity against Human Hormone-sensitive lipase (HSL) expressed in the baculovirus was determined by HSL [14 C] cholesteryl oleate assay. Summed up: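 Recombinant human HSL from Sf9/baculovirus expression, Ni-NTA purified. Substrate was a [14C]cholesteryl oleate emulsion. IC50 derived from 8-point concentration curves run in triplicate.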

Usually IC50 stands for the concentration that inhibits the measured activity by half. Higher therefore signals lower potency.

As to `COC(=O)C1CC2(COCc3ccccc3)C(=O)N(CCCCc3ccccc3)CC(=O)N2C1c1ccco1` (configuration not stated), the IC50 against Hormone-sensitive lipase [1] came out at 210 nM; against Hormone-sensitive lipase [2] it was 260 nM.
